The list is not random: actives were taken first. Their share in the collection is about 2.3%.
Scp-1 inhibitor = blocks human Scp-1 phosphatase activity; Q9GZU7; Recombinant Scp1, phosphopeptide, malachite green phosphate absorbance; inhibition, % at 20 µM; 340,000 compounds, 0.88% hits; AID 493091;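 active = inhibition above about 50% at 20 µM, limit read from the data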
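Test system: SCP-1 phosphatase catalytic domain, residues 76-261; measured by: colorimetric phosphate reagent with accelerator and stabiliser, absorbance at 630 nm; timing: enzyme reaction 45 min at room temperature, colour 5 min, stabilisation 30 min; also added: Phosphorylated 17-residue peptide substrate; compound dosing: one concentration, 20 µM, with 1.0% DMSO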
STEP inh = blocks human striatal-enriched tyrosine phosphatase. P54829. recombinant STEP, OMFP fluorogenic substrate, fluorescence. inhibition, % at 20 µM. 360,000 compounds, 0.25% hits;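 active = inhibition at 20 µM, scaled per plate between control wells, above about 37%, limit read from the data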
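System: STEP phosphatase, cell-free reaction; Buffer or medium: Bis-Tris pH 6.0 buffer with DTT, detergent; Incubation: 20 min at room temperature, dark; Measured by: fluorescence, 480/540 nm.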
SUMO1 PPI mod = modulators of human SUMO1-mediated protein-protein interactions; 360,000 compounds, 0.33% hits; SUMO1 binding to a labelled peptide, TR-FRET, 1 h; P63165; inhibition, % at 20 µM; in the data active = inhibition above about 37%
Target sequence (P63165 whole entry, looked up): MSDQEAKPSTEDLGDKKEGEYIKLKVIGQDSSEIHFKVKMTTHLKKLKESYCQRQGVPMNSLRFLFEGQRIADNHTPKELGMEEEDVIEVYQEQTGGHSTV
LMPTP block = blocks human LMPTP phosphatase; 360,000 compounds, 0.22% hits; inhibition, % at 20 µM; P24666; AID 651560; recombinant LMPTP-A, OMFP fluorogenic substrate, fluorescence intensity;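 active = compounds that cut the enzyme signal by at least half of the control window in the single-dose screen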
Target sequence (P24666 whole entry, looked up): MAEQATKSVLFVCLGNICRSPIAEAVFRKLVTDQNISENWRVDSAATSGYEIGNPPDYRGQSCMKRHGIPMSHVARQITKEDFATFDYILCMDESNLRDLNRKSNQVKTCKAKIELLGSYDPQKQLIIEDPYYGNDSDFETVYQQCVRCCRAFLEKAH
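test system = LMPTP-A | amount = 0.625 nM LMPTP-A final | reagent = fluorogenic phosphatase substrate OMFP at 400 µM final | incubation = 50 min at room temperature | benchmarks = no-enzyme low control, uninhibited high control | medium = Bis-Tris pH 6.0, DTT, detergent | signal = fluorescence intensity of OMFP turnover product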
Rpn11 inh = blocks the human proteasome subunit Rpn11; O00487; human 26S proteasome, Ub4-pepOG fluorescence polarization; 20S core pre-blocked with epoxomicin; inhibition, % at 20 µM; 360,000 compounds, 0.59% hits;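 active = inhibition at 20 µM, scaled to each plate's controls, above about 33%, limit read from the data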
Target sequence (O00487 whole entry, looked up): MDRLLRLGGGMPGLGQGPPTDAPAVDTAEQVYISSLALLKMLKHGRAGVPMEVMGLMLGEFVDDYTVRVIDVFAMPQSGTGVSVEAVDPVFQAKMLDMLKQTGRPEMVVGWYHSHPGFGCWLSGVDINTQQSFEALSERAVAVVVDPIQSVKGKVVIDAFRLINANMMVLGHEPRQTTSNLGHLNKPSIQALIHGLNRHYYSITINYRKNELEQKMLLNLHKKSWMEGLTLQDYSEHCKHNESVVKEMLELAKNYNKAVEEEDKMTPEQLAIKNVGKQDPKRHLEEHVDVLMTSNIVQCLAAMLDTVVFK
DNMT1 inh = blocks human DNA methyltransferase DNMT1; P26358; DNMT1 molecular beacon, Hinp1I cleavage, fluorescence; inhibition (reported as % activation of signal), % at 10 µM; 360,000 compounds, 0.83% hits; AID 588458; in the data active = inhibition above about 50%
Scp1 confirm = confirmation of human Scp-1 phosphatase inhibitors; shares compounds with Scp-1 inhibitor; recombinant SCP-1 catalytic domain, phosphate release, malachite green absorbance; inhibition, % at 20 µM; 2,500 compounds, 61% hits; AID 540281
MG interference = colorimetric interference in Scp-1 counter-screen; shares compounds with Scp-1 inhibitor; 2,500 tested, under 10 active; Colorimetric interference counterscreen, malachite green absorbance 630 nm; AID 540313; apparent inhibition (interference), % at 20 µM;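 also: compounds added after enzyme reaction finished so only phosphate colour detection is probed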
Scp1 DSF = Scp-1 (human) binding by thermal shift | shares compounds with Scp-1 inhibitor | Recombinant SCP1, Sypro Orange thermal shift Tm | thermal shift relative to vanadate control, % at 40 µM | 1,500 compounds, 25% hits | AID 540329;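 active = substances whose mean melting-temperature shift, as a percentage of the reference inhibitor's shift, reaches about 5.3%, limit read from the data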
DNMT1 inh conf = confirmation of human DNMT1 inhibitors; inhibition, % at 10 µM; 2,300 compounds, 8% hits; DNMT1 molecular beacon HinP1I cleavage, fluorescence; shares compounds with DNMT1 inh;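 active = average inhibition of at least 30% in the single-concentration confirmation test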
Beacon interf = shows spectral interference in the DNMT1 beacon assay; shares compounds with DNMT1 inh; DNMT1 molecular beacon spectral interference counterscreen, fluorescence 485/520; activation (fluorescence interference), % at 10 µM; 2,300 compounds, 1% hits;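 active = activation of at least 30% at 10 µM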;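 also: DNMT1 catalytic domain with a HinP1I cleavage step and a FAM/dabcyl DNA beacon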
Rpn11 confirm = confirmation of human proteasome Rpn11 inhibitors; shares compounds with Rpn11 inh; purified human 26S proteasome, Ub4-pepOG fluorescence polarization; proteasome pretreated with epoxomicin; inhibition, % at 20 µM; 1,900 compounds, 29% hits; in the data active = inhibition above about 40%
MMP-2 counter = counter-screen for RPN11 inhibitors: inhibition of human MMP-2; shares compounds with Rpn11 inh; 1,900 compounds, 4% hits; inhibition, % at 20 µM; AID 602330; recombinant MMP-2, FRET peptide cleavage fluorescence; in the data active = inhibition above about 40%;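 also: human MMP-2 activated beforehand with APMA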
Thrombin FP = counter-screen for RPN11 inhibitors: inhibition of bovine thrombin. shares compounds with Rpn11 inh. bovine thrombin cleavage of Ub4-pepOG, fluorescence polarization. inhibition, % at 20 µM. 1,900 compounds, 13% hits;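 active = mean inhibition at least 40% at 20 µM, or signal 3 deviations below plate average, so some actives read negative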
Of the large screens only hits and unclear results are named; the others gave an inactive call (follow-up assays come after a bar, where shown).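 The calls were made as follows, unless noted: active = inhibition of at least 30% at 20 µM; inactive = the rest.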

COC(=O)c1ccc(N2NC(=O)/C(=C/c3ccc(-c4ccc(Cl)c(C(=O)O)c4)o3)C2=O)cc1	Scp-1 inhibitor 76, DNMT1 inh 79 | Scp1 confirm 75 | MG interference inactive | Scp1 DSF 14 | DNMT1 inh conf inactive | Beacon interf inactive
Cc1nn(-c2ccccc2)c(Cl)c1/C=N/NC(=O)c1cccc(S(=O)(=O)N2CCCC2)c1	Scp-1 inhibitor 94, Rpn11 inh 40 | Scp1 confirm inactive | MG interference inactive | Rpn11 confirm inactive | MMP-2 counter inactive | Thrombin FP inactive
CCCn1c(SCC(=O)NCc2ccc(F)cc2)n[nH]c1=O	none
COc1ccc(Cn2c(-c3ccco3)nc3oc4cc(OC)ccc4c(=O)c3c2=O)cc1	Scp-1 inhibitor 79, DNMT1 inh 61 | Scp1 confirm 68 | MG interference inactive | Scp1 DSF inactive | DNMT1 inh conf inactive | Beacon interf inactive
Cc1ccc(NC(=O)c2nc[nH]c2C(=O)NCCCCNC(=O)c2[nH]cnc2C(=O)Nc2ccc(C)cc2)cc1	DNMT1 inh 89 | DNMT1 inh conf inactive | Beacon interf inactive
Cc1ccc2c(CN3CCC(C(N)=O)CC3)cc(=O)oc2c1C	none
O=c1c(Cl)c(N/N=C/c2ccc(Br)cc2)cnn1-c1ccccc1	Scp-1 inhibitor 59, LMPTP block 52, Rpn11 inh 96, DNMT1 inh 90 | Scp1 confirm 61 | MG interference inactive | Scp1 DSF inactive | DNMT1 inh conf inactive | Beacon interf inactive | Rpn11 confirm 47 | MMP-2 counter inactive | Thrombin FP inactive
CCN1CCN(c2nc3c(C)cccn3c(=O)c2/C=C(\C#N)C(=O)NC)CC1	none
CCCN(CCC)CC(O)Cn1cc(/C=C/C(=O)c2cccs2)c2ccccc21 (stereo unspecified)	none (not shown: Rpn11 inh)
CCOc1ccc(/C=C2/SC(=S)N(CCC(=O)Nc3ccc(C(=O)O)cc3)C2=O)cc1	Scp-1 inhibitor 56, STEP inh 47, SUMO1 PPI mod 61, LMPTP block 64, Rpn11 inh 79 | Scp1 confirm 78 | MG interference inactive | Scp1 DSF inactive | Rpn11 confirm inactive | MMP-2 counter inactive | Thrombin FP inactive
Cc1c(NC(=O)C(C)C)cccc1-c1nc2ncccc2o1	none
COc1cc(/C=C2\SC(=O)N(c3ccc(Cl)cc3)C2=O)cc([N+](=O)[O-])c1O	Scp-1 inhibitor 54.9, STEP inh 97.0, SUMO1 PPI mod 105.5, LMPTP block 84.2, DNMT1 inh 86.1 | DNMT1 inh conf inactive | Beacon interf inactive
Cc1ccsc1C(=O)Nc1ccc(S(=O)(=O)N2CCOCC2)cc1	none
O=C(N/N=C/c1sc(=O)n(Cc2ccc(Br)cc2)c1Cl)c1ccco1	Scp-1 inhibitor 103, STEP inh 96, SUMO1 PPI mod 45, LMPTP block 69, Rpn11 inh 148 | Scp1 confirm 84 | MG interference inactive | Scp1 DSF 5.3 | Rpn11 confirm inactive | MMP-2 counter 48 | Thrombin FP inactive
COc1ccc2c(=O)c3c(=O)n(Cc4ccco4)c(-c4ccco4)nc3oc2c1	Scp-1 inhibitor 92, DNMT1 inh 86 | Scp1 confirm 74 | MG interference inactive | Scp1 DSF inactive | DNMT1 inh conf inactive | Beacon interf inactive
CN(C)N=Nc1ccc(S(N)(=O)=O)cc1	none
OC1C2COC(O2)C2OC(c3ccccc3)OC12 (stereo unspecified)	none (no result: Scp-1 inhibitor)
N#C/C(=C\c1ccccc1C(=O)O)c1nc2ccccc2[nH]1	none
COc1cc2sc3ccc(C#Cc4ccccn4)cc3c(=O)c2cc1OC	Scp-1 inhibitor 50, Rpn11 inh 56 | Scp1 confirm inactive | MG interference inactive | Rpn11 confirm inactive | MMP-2 counter inactive | Thrombin FP inactive
Cc1ccc(-c2nc(NC(=O)CSc3nnc4scc(-c5ccccc5)n34)ns2)cc1	Scp-1 inhibitor 64, Rpn11 inh 60 | Scp1 confirm 65 | MG interference inactive | Scp1 DSF inactive | Rpn11 confirm inactive | MMP-2 counter inactive | Thrombin FP inactive
O=C(O)c1ccc(COc2ccccc2/C=C2/NC(=O)N(c3cccc(Cl)c3)C2=O)cc1	Scp-1 inhibitor 66, Rpn11 inh 56 | Scp1 confirm 65 | MG interference inactive | Scp1 DSF inactive | Rpn11 confirm 56 | MMP-2 counter inactive | Thrombin FP inactive
COc1ccc(-c2nn(CCC#N)cc2C(=O)Nc2cccc(C(=O)O)c2)cc1[N+](=O)[O-]	none
COc1ccccc1NS(=O)(=O)c1ccc(C)c(NC(=O)c2c(C)noc2C)c1	none
COc1ccc(Br)cc1C(=O)Nc1cccc(-c2nnc(-c3ccco3)o2)c1	Scp-1 inhibitor 98, Rpn11 inh 121 | Scp1 confirm 72 | MG interference inactive | Scp1 DSF inactive | Rpn11 confirm inactive | MMP-2 counter inactive | Thrombin FP inactive
CS(=O)(=O)c1cccc(C(=O)OCC(=O)Nc2ccc3c(c2)OCO3)c1	none

Source: PubChem BioAssay
